Source: ChEMBL document CHEMBL1132185, “3-O-Desacyl monophosphoryl lipid A derivatives: synthesis and immunostimulant activities” (J Med Chem, 1999)

How the values were obtained:
[1] = test system: Oryctolagus cuniculus; experiment: Total temperature rise in three rabbits at a dose of 10 ug/kg; type: functional
Method in brief: (§1)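 USP three-rabbit pyrogen test in New Zealand white rabbits (female, 1.5–5.0 kg). Stocks were 100 µg/mL in 10% aq EtOH, diluted in D5W and given into the marginal ear vein at 3 mL/kg. Rectal temperature was taken every 30 min for 3 h and the maximum rise over baseline recorded per rabbit. MPD is the dose giving a three-rabbit total rise ≥1.2 °C.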

[2] = species: Oryctolagus cuniculus; experiment: Minimum pyrogenic dose(MPD) was determined; type: functional; method in brief: as §1
[3] = (§2) lethal toxicity produced when compound is administered along with […] (iv); type: organism-based; settings: in vivo
[4] = Ability to induce iNOS gene expression assessed in an in vitro system utilizing peritoneal exudate cells(PEC) from Propionibacterium acnes-primed mice; type: functional; settings: Mus musculus; read-out: ED50 (the source's name)
Method in brief: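 ICR mice (female, 4-8 weeks) primed i.p. on day 0 with 1 mg heat-killed P. acnes in 0.2 mL saline; peritoneal exudate cells harvested day 4, adhered at 2 × 10^5 cells/well, nonadherent cells washed off. Test materials at various concentrations, in quadruplicate, in RPMI-1640 with 10% FCS for 24 h at 37 °C. Supernatant nitrite measured by Griess reaction; ED50 from nonlinear curve fit.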

[5] = species: Homo sapiens; experiment: Relative ex vivo cytokine induction in human whole blood stimulated with 10 ug/mL (done by ELISA)for Interleukin (IL1-beta); type: functional
Method in brief: (§3)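 Heparinized whole blood from one healthy human volunteer, 0.45 mL, was mixed with 0.05 mL PBS (pH 7.4) containing test compound. It was incubated 4 h at 37 °C with shaking, then diluted with 1.5 mL PBS and centrifuged. Supernatant TNF-α and IL-1β were quantified in duplicate by sandwich ELISA.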

[6] = target: Tumor necrosis factor (Homo sapiens) (UniProt P01375); experiment: Relative ex vivo cytokine induction in human whole blood stimulated with 10 ug/mL (done by ELISA) for Tumor necrosis factor alpha; type: functional, tissue-based; method in brief: as §3
[7] = as §2; type: organism-based, Homo sapiens; settings: mouse, in vivo
[8] = species: Mus musculus; experiment: Adjuvant activity was assessed by measuring tetanus toxoid-specific antibody responses in serum of mice immunised. (evaluated as total Ig); type: functional
Method in brief: (§4)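 Mice immunised on day 0 and day 21 with tetanus toxoid (2 μg per 2 mL emulsion) plus test article in 2.5% oil-water emulsion (12% lecithin-squalene oil phase; 0.1% Tween 80-saline aqueous phase). Controls received toxoid in 2.5% oil-water vehicle. Sera were taken from the orbital plexus 14 days after the second injection, diluted 2-fold ×11 from 1:200 and tested individually by toxoid-coated ELISA. Values are test titer/vehicle control titer.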

[9] = species: Mus musculus; experiment: Adjuvant activity was assessed by measuring tetanus toxoid-specific antibody responses in serum of mice immunised. (evaluated as IgG1); type: functional; method in brief: as §4
[10] = species: Mus musculus; experiment: Adjuvant activity was assessed by measuring tetanus toxoid-specific antibody responses in serum of mice immunised. (evaluated as IgG2b); type: functional; method in brief: as §4
[11] = species: Mus musculus; experiment: Adjuvant activity was assessed by measuring tetanus toxoid-specific antibody responses in serum of mice immunised. (evaluated as IgG2a); type: functional; method in brief: as §4

Sequence of Tumor necrosis factor (Homo sapiens) (P01375 whole entry): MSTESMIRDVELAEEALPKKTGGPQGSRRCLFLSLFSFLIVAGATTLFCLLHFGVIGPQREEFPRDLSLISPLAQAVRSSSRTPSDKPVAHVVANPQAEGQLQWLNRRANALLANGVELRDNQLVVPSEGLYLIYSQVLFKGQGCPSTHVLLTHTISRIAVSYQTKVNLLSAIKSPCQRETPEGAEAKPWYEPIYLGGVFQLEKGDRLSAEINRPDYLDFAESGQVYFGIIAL

SMILES | Fever response [1] | MPD [2] | LD50 [3] | EC50 [4] | Induction [5] | Induction [6] | LD50 [7] | Adjuvant activity [8] | Adjuvant activity [9] | Adjuvant activity [10] | Adjuvant activity [11]
CCCCCCCCCCC[C@H](CC(=O)NC1C(O)OC(COC2OC(CO)C(OP(=O)(O)O)C(OC(=O)C[C@@H](CCCCCCCCCCC)OC(=O)CCCCCCC)C2NC(=O)C[C@@H](CCCCCCCCCCC)OC(=O)CCCCCCC)C(O)C1O)OC(=O)CCCCCCC.CCN(CC)CC (some centres undefined) | 3.9 °C | <2.5 µg/kg | 0.2 µg | 0.3 ng/mL |  |  |  |  |  |  | 
CCCCCCCCCCCCCCCC(=O)O[C@H](CCCCCCCCCCC)CC(=O)NC1C(O)OC(COC2OC(CO)C(OP(=O)(O)O)C(OC(=O)C[C@@H](CCCCCCCCCCC)OC(=O)CCCCCCCCCCCCC)C2NC(=O)C[C@@H](CCCCCCCCCCC)OC(=O)CCCCCCCCCCC)C(O)C1O.CCN(CC)CC (some centres undefined) | 0.6 °C | 15 µg/kg |  | 10 ng/mL | 1.4 | 1.6 | 1 µg |  |  |  | 
CCCCCCCCCCCCCC(=O)O[C@H](CCCCCCCCCCC)CC(=O)NC1C(O)OC(COC2OC(CO)C(OP(=O)(O)O)C(OC(=O)C[C@@H](CCCCCCCCCCC)OC(=O)CCCCCCCCCCCCC)C2NC(=O)C[C@@H](CCCCCCCCCCC)OC(=O)CCCCCCCCCCCCC)C(O)C1O.CCN(CC)CC (some centres undefined) | 0.3 °C | 15 µg/kg |  | 5 ng/mL | 3.4 | 1.7 | 1 µg | 8.2 | 4.5 | 4.5 | 14.6
CCCCCCCCCCC[C@H](CC(=O)NC1C(O)OC(COC2OC(CO)C(OP(=O)(O)O)C(OC(=O)C[C@@H](CCCCCCCCCCC)OC(=O)CCC)C2NC(=O)C[C@@H](CCCCCCCCCCC)OC(=O)CCC)C(O)C1O)OC(=O)CCC.CCN(CC)CC (some centres undefined) | 1.5 °C | 10 µg/kg | 4.5 µg | > 10000 ng/mL |  |  |  |  |  |  | 
CCCCCCCCCCCC(=O)O[C@H](CCCCCCCCCCC)CC(=O)NC1C(O)OC(COC2OC(CO)C(OP(=O)(O)O)C(OC(=O)C[C@@H](CCCCCCCCCCC)OC(=O)CCCCCCCCCCC)C2NC(=O)C[C@@H](CCCCCCCCCCC)OC(=O)CCCCCCCCCCC)C(O)C1O.CCN(CC)CC (some centres undefined) | 5.3 °C | <2.5 µg/kg |  | 1 ng/mL | 2.9 | 4.6 | 0.04 µg |  |  |  | 
CCCCCCCCCCC[C@H](CC(=O)NC1C(O)OC(COC2OC(CO)C(OP(=O)(O)O)C(OC(=O)C[C@@H](CCCCCCCCCCC)OC(=O)CCCCC)C2NC(=O)C[C@@H](CCCCCCCCCCC)OC(=O)CCCCC)C(O)C1O)OC(=O)CCCCC.CCN(CC)CC (some centres undefined) | 1.7 °C | 10 µg/kg | 4 µg | > 10000 ng/mL |  |  |  |  |  |  | 
CCCCCCCCCCC[C@H](CC(=O)NC1C(O)OC(COC2OC(CO)C(OP(=O)(O)O)C(OC(=O)C[C@@H](CCCCCCCCCCC)OC(=O)CCCCCCCCC)C2NC(=O)C[C@@H](CCCCCCCCCCC)OC(=O)CCCCCCCCC)C(O)C1O)OC(=O)CCCCCCCCC.CCN(CC)CC (some centres undefined) | 4.1 °C | <0.06 µg/kg |  | 0.05 ng/mL | 7.3 | 3 | 0.02 µg | 6.2 | 2.4 | 4.3 | 6
